Source: PubChem
SR-BI HDL uptake = mouse SR-BI HDL lipid transfer inhibition; ldlA[mSR-BI] CHO cells, DiI-HDL uptake fluorescence, 3 h; inhibition, % at 12.5 µM; 320,000 tested, 0.96% active; AID 488896;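 active = mean replicate inhibition of at least 70% and a set share of replicates each scoring 70 or more; inconclusive = meets just one of the two criteria; inactive = fails both criteria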;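 note: 0% = median of neutral control wells and 100% = median of positive control wells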
Target sequence (Q61009 whole entry, looked up): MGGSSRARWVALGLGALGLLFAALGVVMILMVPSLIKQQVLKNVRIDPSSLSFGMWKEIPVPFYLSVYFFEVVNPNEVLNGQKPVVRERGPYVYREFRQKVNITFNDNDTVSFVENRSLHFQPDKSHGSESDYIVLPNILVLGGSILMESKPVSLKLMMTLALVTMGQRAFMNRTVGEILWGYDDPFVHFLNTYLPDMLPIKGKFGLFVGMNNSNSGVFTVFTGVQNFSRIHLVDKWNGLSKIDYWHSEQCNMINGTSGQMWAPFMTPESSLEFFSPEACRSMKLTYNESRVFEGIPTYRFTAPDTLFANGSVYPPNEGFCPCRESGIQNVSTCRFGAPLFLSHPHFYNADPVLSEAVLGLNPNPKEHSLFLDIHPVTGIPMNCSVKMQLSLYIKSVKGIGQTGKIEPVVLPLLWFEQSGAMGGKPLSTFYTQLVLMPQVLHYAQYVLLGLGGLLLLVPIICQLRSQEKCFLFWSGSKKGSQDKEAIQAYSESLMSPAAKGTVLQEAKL
GASC-1 inh = human JMJD2C demethylase inhibition. Q9H3R0. GST-JMJD2C(1-420) H3K9me3 demethylation, DELFIA europium. inhibition, % at 2.35 µM. 330,000 tested, 0.069% active. AID 2099;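 active = more than half of a compound's replicate wells show inhibition beyond 50%, single wells judged on their own value; inconclusive = some, but no more than half, of replicates pass 50% inhibition; inactive = no replicate passes 50% inhibition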;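 note: signal counts dimethyl H3K9 product captured on neutravidin plate; 0% = median of DMSO wells and 100% = 0.3 times that DMSO median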
SR-BI uptake up = SR-BI HDL lipid transfer activation | AID 504775 | activation, % at 12.5 µM | CHO ldlA[mSR-BI] cells, DiI-HDL uptake fluorescence, 3 h; 100 = double the neutral-control signal | 320,000 tested, 0.096% active;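 active = mean replicate activation of at least 60% and every replicate at or above 60%; inconclusive = mean or all-replicate condition met, but not both; inactive = mean below 60% and not all replicates reaching 60%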;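 note: 0% = median plate neutral-control signal and 100% = twice that signal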
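Material: SR-BI-overexpressing, LDLR-lacking CHO cells | Dosing: Single compound concentration, delivered by pin transfer | Probe or stimulus: Labelled HDL, 10 µg/mL | Signal: Bottom-read cell fluorescence after medium removal, ex 550/em 595 nm | Schedule: 3 h, 37 °C | Evaluation: HDL uptake via cellular fluorescence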
GAA850 FXN act = increases GAA850 frataxin promoter reporter activity. HEK293 lucGAA850 FXN promoter luciferase reporter, 24 h; percent of 10 µM SAHA response. activation, % at 6 µM. 360,000 tested, 0.56% active;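 active = activation above the average of all compounds screened plus 3 SD, cutoff fixed separately per campaign, cut at about 7.5% in these data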;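 note: 0% = DMSO wells and 100% = 10 µM SAHA wells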
AHR activator = activates the human aryl hydrocarbon receptor; 320,000 tested, 2.5% active; AHR-responsive luciferase reporter cells, luminescence; AID 2796; activation, % at 5 µM; in the data active = activation above about 47%;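 note: 0% = vehicle wells and 100% = reference agonist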
DiI quencher = quenches DiI-HDL fluorescence, an SR-BI assay artifact | shares compounds with SR-BI HDL uptake | cell-free DiI-HDL fluorescence quenching, 30 min | AC50, µM (series often up to 35 µM), for inactives: at the top dose activity change, negative = quenching | 470 tested, 20% active | AID 540326;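 active = quenching, a falling signal, with AC50 below a set limit tied to the top valid dose, actives reach about 32 µM in these data; inconclusive = no clear call, values can overlap the other calls; inactive = rising signal, and the rest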
Active calls of the source: *; ? = inconclusive; / = no result shown. Sampled rows, rich in hits. Any-hit rate of the full collection: about 3.7%.

SMILES	SR-BI HDL uptake	GASC-1 inh	SR-BI uptake up	GAA850 FXN act	AHR activator	DiI quencher
Cc1nc2c(cnn2-c2ccccc2Cl)c(=O)n1-c1ccc(N2CCC(C)CC2)cc1	72*	-20	-72	0	4	-12%
COc1cc(CC(=O)Nc2ccc(S(=O)(=O)N(C)C)cc2)cc(OC)c1OC	11	-6	-11	-2	1	/
CC(CCc1ccccc1)NC(=O)C1CCN(C(=O)c2sccc2-n2cccc2)CC1 (stereo not given)	88*	-6	-88	-2	0	-3%
COc1ccc(CSc2nc(C)cc(C)c2S(C)(=O)=O)cc1	29	21	-29	1	7	/
Cc1nc(Nc2ccccc2)sc1C(=O)c1ccccc1	5	18	-5	4	-2	/
O=C(/C=C/c1cccnc1)c1ccc(NC(=O)c2cccc(Br)c2)cc1	31	2	-31	5	13	/
O=[N+]([O-])c1cccc(-c2ccc(/C=N/n3c(-c4ccccc4)n[nH]c3=S)o2)c1	14	3	-14	0	10	/
COc1ccc(N2CCN(C(=O)c3cc(=O)[nH]c4ccccc34)CC2)cc1	52	4	-52	3	4	-7%
CCCn1c(CN2CCN(C(=O)OCC)CC2)nc2cc([N+](=O)[O-])ccc21	22	5	-22	0	-1	/
C=C1CCC2C(C)(C)[C@@H](O)CC[C@@]2(C)[C@@H]1COc1ccc2ccc(=O)oc2c1 (stereo not given in full)	15	21	-15	1	25	/
CCOc1ccc(Nc2ncnc3c2cnn3Cc2ccccc2)cc1	4	-6	-4	0	7	/
Cc1cc(C)cc(NC(=O)CCc2c(C)nn(-c3ccc(N4CCCCC4)nn3)c2C)c1	79*	3	-79	3	10	-3%
O=C(OCc1ccccc1)N1CCC2CC1c1cc(-c3ccccc3)ccc12 (stereo not given)	-11	/	11	2	/	-1%
O=C(Nc1ccccc1F)c1ccc2c(c1)CCN2S(=O)(=O)c1ccccc1	53	13	-53	0	1	-1%
CCOC(=O)C1CCN(C(=O)Cn2nc(C)n3nc(-c4ccc(OC)cc4)cc3c2=O)CC1	61	-35	-61	0	3	-1%
O=C(/C=C/c1ccco1)NC(=S)Nc1ccccc1N1CCOCC1	20	7	-20	-1	12	/
c1ccc(CNc2nc(-c3cccs3)nc3ccccc23)cc1	18	2	-18	1	/	/
O=C(c1cccc(Cl)c1)N1CCC2CC1c1cc(-c3ccccc3)ccc12 (stereo not given)	13	/	-13	1	/	-5%
Clc1ccc(Cn2nnc(-c3ccc(N4CCOCC4)cc3)n2)cc1	83*	-39	-83	1	-2	-6%
COCCN(C(=O)CSc1nnc(-c2ccco2)n1C)c1c(N)n(CC(C)C)c(=O)[nH]c1=O	-17	-26	17	3	1	/
COc1ccc(N2C(=O)C3C(C2=O)C3(c2ccccc2)c2ccccc2)cc1 (stereo not given)	22	-5	-22	0	4	0%
O=C(c1ccc(-n2nc(C(F)(F)F)c3c2CCCC3)cc1)N1CCOCC1	79*	-1	-79	1	5	-1%
Clc1ccc(-c2cc(-c3nnc4n3CCCCC4)c3ccccc3n2)cc1	83*	4	-83	1	0	1%
O=C(NNC(=O)c1cc(Br)ccc1O)c1csc(N2CCOCC2)n1	128*	-4	-128	-1	11	1µM*
Cc1ccc(NC(=O)c2ccc3c(c2)CCN3S(C)(=O)=O)cc1C	?	2	-70	3	4	0%
COC(=O)C1C(=O)c2c([nH]c(C(=O)OC3CCCC3C)c2C)CC1C (stereo not given)	37	6	-37	4	19	-1%
CC(=O)N1CCN2C(=O)C1CCCC(=O)c1cc(C)ccc12 (stereo not given)	/	0	/	-2	0	/
CC(C)c1nnc(NC(=O)CCC(=O)N2CCN(C3c4ccccc4-c4ccccc43)CC2)s1	?	4	-73	2	0	-3%
